{"source": "ChEMBL document CHEMBL4346672", "about": "“Antimicrobial and KPC/AmpC inhibitory activity of functionalized benzosiloxaboroles” (Eur J Med Chem, 2019)", "key": {"[1]": {"tested_on": "Meyerozyma guilliermondii", "experiment": "Antifungal activity against Candida guilliermondii IBA 155 assessed as diameter of zone inhibition incubated for 24 hrs by CLSI disc diffusion method", "type": "functional", "method_in_brief": "(§1)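 Yeast disc diffusion on Mueller-Hinton agar supplemented with 2% glucose and 0.5 mg/L methylene blue. Compounds in DMSO. Yeasts subcultured on Sabouraud dextrose agar before testing. Zones read after 35 °C, 24 h.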"}, "Candida albicans": {"tested_on": "Candida albicans", "experiment": "Antifungal activity against Candida albicans ATCC 90028 assessed as diameter of zone inhibition incubated for 24 hrs by CLSI disc diffusion method", "type": "functional", "method_in_brief": "as §1"}, "Pichia kudriavzevii": {"tested_on": "Pichia kudriavzevii", "experiment": "Antifungal activity against Candida krusei ATCC 6258 assessed as diameter of zone inhibition incubated for 24 hrs by CLSI disc diffusion method", "type": "functional", "method_in_brief": "as §1"}, "Serratia marcescens": {"tested_on": "Serratia marcescens", "conditions": "ATCC 13880"}, "Escherichia coli": {"tested_on": "Escherichia coli", "experiment": "Antibacterial activity against Escherichia coli ATCC 25922 assessed as diameter of zone inhibition measured after 18 hrs by CLSI disc diffusion method", "type": "functional", "method_in_brief": "(§2)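 Disc diffusion on Mueller-Hinton II agar. Compounds dissolved in DMSO. Strains stored at -80 °C and subcultured twice on tryptic soy agar before testing. Inhibition zones read after 35 °C, 18 h.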"}, "Burkholderia cepacia": {"tested_on": "Burkholderia cepacia", "experiment": "Antibacterial activity against Burkholderia cepacia ATCC 25416 assessed as diameter of zone inhibition measured after 18 hrs by CLSI disc diffusion method", "type": "functional", "method_in_brief": "as §2"}, "Staphylococcus aureus": {"tested_on": "Staphylococcus aureus", "experiment": "Antibacterial activity against Staphylococcus aureus ATCC 6538P assessed as diameter of zone inhibition measured after 18 hrs by CLSI disc diffusion method", "type": "functional", "method_in_brief": "as §2"}, "Enterococcus faecium": {"tested_on": "Enterococcus faecium", "experiment": "Antibacterial activity against Enterococcus faecium ATCC 6057 assessed as diameter of zone inhibition measured after 18 hrs by CLSI disc diffusion method", "type": "functional", "method_in_brief": "as §2"}, "[2]": {"experiment": "Dissociation constant, pKa1 of compound in 0.1 M NaOH by potentiometric analysis", "type": "physicochemical"}, "Pseudomonas aeruginosa": {"tested_on": "Pseudomonas aeruginosa", "experiment": "Antibacterial activity against Pseudomonas aeruginosa ATCC 27853 assessed as diameter of zone inhibition measured after 18 hrs by CLSI disc diffusion method", "type": "functional, organism-based", "method_in_brief": "as §2"}, "Bacillus subtilis": {"tested_on": "Bacillus subtilis", "experiment": "Antibacterial activity against Bacillus subtilis ATCC 6633 assessed as diameter of zone inhibition measured after 18 hrs by CLSI disc diffusion method", "type": "functional", "method_in_brief": "as §2"}, "Proteus mirabilis": {"tested_on": "Proteus mirabilis", "experiment": "Antibacterial activity against Proteus mirabilis ATCC 12453 assessed as diameter of zone inhibition measured after 18 hrs by CLSI disc diffusion method", "type": "functional", "method_in_brief": "as §2"}, "Acinetobacter baumannii": {"tested_on": "Acinetobacter baumannii", "experiment": "Antibacterial activity against Acinetobacter baumannii ATCC 19606 assessed as diameter of zone inhibition measured after 18 hrs by CLSI disc diffusion method", "type": "functional", "method_in_brief": "as §2"}, "Candida tropicalis": {"tested_on": "Candida tropicalis", "experiment": "Antifungal activity against Candida tropicalis IBA 171 assessed as diameter of zone inhibition incubated for 24 hrs by CLSI disc diffusion method", "type": "functional", "method_in_brief": "as §1"}, "Saccharomyces cerevisiae": {"tested_on": "Saccharomyces cerevisiae", "experiment": "Antifungal activity against Saccharomyces cerevisiae ATCC 9763 diameter of zone inhibition incubated for 24 hrs by CLSI disc diffusion method", "type": "functional", "method_in_brief": "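Disc-diffusion run on Mueller-Hinton II agar with 2% glucose and 0.5 mg/L methylene blue, using compounds in DMSO. Yeast was precultured on Sabouraud dextrose agar (24–48 h, 30 °C). Zones read after 24 h at 35 °C.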"}, "Enterobacter cloacae": {"tested_on": "Enterobacter cloacae", "experiment": "Antibacterial activity against Enterobacter cloacae DSM 6234 assessed as diameter of zone inhibition measured after 18 hrs by CLSI disc diffusion method", "type": "functional", "method_in_brief": "as §2"}, "Enterococcus faecalis": {"tested_on": "Enterococcus faecalis", "experiment": "Antibacterial activity against Enterococcus faecalis ATCC 29212 assessed as diameter of zone inhibition measured after 18 hrs by CLSI disc diffusion method", "type": "functional", "method_in_brief": "as §2"}, "[3]": {"tested_on": "Staphylococcus epidermidis", "experiment": "Antibacterial activity against Staphylococcus epidermidis ATCC 12228 assessed as diameter of zone inhibition measured after 18 hrs by CLSI disc diffusion method", "type": "functional", "method_in_brief": "as §2"}, "[4]": {"tested_on": "Stenotrophomonas maltophilia", "experiment": "Antibacterial activity against Stenotrophomonas maltophilia ATCC 13637 assessed as diameter of zone inhibition measured after 18 hrs by CLSI disc diffusion method", "type": "functional", "method_in_brief": "as §2"}, "Candida parapsilosis": {"tested_on": "Candida parapsilosis", "experiment": "Antifungal activity against Candida parapsilosis ATCC 22019 assessed as diameter of zone inhibition incubated for 24 hrs by CLSI disc diffusion method", "type": "functional", "method_in_brief": "as §1"}, "Klebsiella pneumoniae": {"tested_on": "Klebsiella pneumoniae", "conditions": "ATCC 13883"}, "[5]": {"tested_on": "Bordetella bronchiseptica", "experiment": "Antibacterial activity against Bordetella bronchiseptica ATCC 4617 assessed as diameter of zone inhibition measured after 18 hrs by CLSI disc diffusion method", "type": "functional", "method_in_brief": "as §2"}}, "note": "The source made the active and inactive calls. The rule behind the calls is not given here.", "data": [{"smiles": "C[Si]1(C)OB(O)c2cccc(Br)c21", "values": [{"measurement": "diameter of the inhibition zone (DIZ)", "setting": "[1]", "result": 25, "unit": "mm"}, {"measurement": "diameter of the inhibition zone (DIZ)", "setting": "Candida albicans", "result": 17, "unit": "mm"}, {"measurement": "diameter of the inhibition zone (DIZ)", "setting": "Pichia kudriavzevii", "result": 24, "unit": "mm"}, {"measurement": "DIZ", "setting": "Serratia marcescens", "result": "inactive"}, {"measurement": "diameter of the inhibition zone (DIZ)", "setting": "Escherichia coli", "result": "inactive"}, {"measurement": "diameter of the inhibition zone (DIZ)", "setting": "Burkholderia cepacia", "result": "inactive"}, {"measurement": "diameter of the inhibition zone (DIZ)", "setting": "Staphylococcus aureus", "result": 35, "unit": "mm"}, {"measurement": "diameter of the inhibition zone (DIZ)", "setting": "Enterococcus faecium", "result": 24, "unit": "mm"}, {"measurement": "pKa", "setting": "[2]", "result": 6.5}, {"measurement": "diameter of the inhibition zone (DIZ)", "setting": "Pseudomonas aeruginosa", "result": "inactive"}, {"measurement": "diameter of the inhibition zone (DIZ)", "setting": "Bacillus subtilis", "result": 30, "unit": "mm"}, {"measurement": "diameter of the inhibition zone (DIZ)", "setting": "Proteus mirabilis", "result": 15, "unit": "mm"}, {"measurement": "diameter of the inhibition zone (DIZ)", "setting": "Acinetobacter baumannii", "result": "inactive"}, {"measurement": "diameter of the inhibition zone (DIZ)", "setting": "Candida tropicalis", "result": 14, "unit": "mm"}, {"measurement": "diameter of the inhibition zone (DIZ)", "setting": "Saccharomyces cerevisiae", "result": 30, "unit": "mm"}, {"measurement": "diameter of the inhibition zone (DIZ)", "setting": "Enterobacter cloacae", "result": "inactive"}, {"measurement": "diameter of the inhibition zone (DIZ)", "setting": "Enterococcus faecalis", "result": 16, "unit": "mm"}, {"measurement": "diameter of the inhibition zone (DIZ)", "setting": "[3]", "result": 30, "unit": "mm"}, {"measurement": "diameter of the inhibition zone (DIZ)", "setting": "[4]", "result": 13, "unit": "mm"}, {"measurement": "diameter of the inhibition zone (DIZ)", "setting": "Candida parapsilosis", "result": 12, "unit": "mm"}, {"measurement": "DIZ", "setting": "Klebsiella pneumoniae", "result": "inactive"}, {"measurement": "diameter of the inhibition zone (DIZ)", "setting": "[5]", "result": "inactive"}]}]}
